Here are results for 15 molecules from ChEMBL document CHEMBL4428101, “The Oncolytic Efficacy and in Vivo Pharmacokinetics of [2-(4-Chlorophenyl)quinolin-4-yl](piperidine-2-yl)methanol (Vacquinol-1) Are Governed by Distinct Stereochemical Features” (J Med Chem, 2016).

Active and inactive are the calls of the source.

Data set [1] in a line: Cytotoxicity against patient-derived U3013MG cells assessed as reduction in cell viability after 48 hrs by Celltiter-Glo reagent based assay. Format: functional. Conditions: Homo sapiens.
Data set [2] is described as follows: Oral bioavailability in NMRI mouse brain at 20 mg/kg administered as single dose through gavage measured after 144 hrs by UPLC-MS/MS analysis. Format: ADME, organism-based. In a few lines: (§1)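 Single dose to male NMRI mice, i.v. tail vein under light isoflurane or p.o. gavage without anesthesia. Blood by orbital plexus into EDTA, plasma by centrifugation at +4 °C; brains homogenized in 4 mL PBS (pH 7.4) per g. Sampled 15 min to 144 h, n = 3 per time point. UPLC-MS/MS with internal standard; noncompartmental analysis of composite mean profiles using nominal times and doses.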

The nature of data set [3]: Half life in NMRI mouse brain at 2 mg/kg, iv administered as single dose by UPLC-MS/MS analysis. In kind it is ADME, organism-based. In a few lines:
as §1

Data set [4] can be described thus: CNS toxicity in NMRI mouse at 2 mg/kg, iv administered as single dose up to 144 hrs. In kind it is organism-based. The conditions noted are these: in vivo.
Data set [5] is described as follows: AUClast in NMRI mouse brain at 20 mg/kg, po administered as single dose through gavage measured after 144 hrs by UPLC-MS/MS analysis. In kind it is ADME, organism-based. Further details: dose 20 mg/kg, time < 144 hr, route oral. In a few lines: as §1
The nature of data set [6]: Half life in NMRI mouse brain at 20 mg/kg, po administered as single dose through gavage by UPLC-MS/MS analysis. In kind it is ADME, organism-based. In a few lines: as §1
The nature of data set [7]: Tlast in NMRI mouse brain at 2 mg/kg, iv administered as single dose by UPLC-MS/MS analysis. Format: ADME, organism-based. Conditions: in vivo. In a few lines: as §1
Data set [8] can be described thus: Toxicity in NMRI mouse assessed as drug tolerance at 2 mg/kg, iv administered as single dose up to 144 hrs. Format: organism-based. The conditions noted are these: in vivo.
A short description of data set [9]: AUClast in NMRI mouse plasma at 20 mg/kg, po administered as single dose through gavage measured up to 144 hrs post dose by UPLC-MS/MS analysis. Format: ADME, organism-based. On the set-up: dose 20 mg/kg, time < 144 hr, route oral. In a few lines: as §1
A short description of data set [10]: Fraction unbound in NMRI mouse plasma at 5 uM by LC-MS based equilibrium dialysis method. In kind it is ADME, cell-free. In a few lines:
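Equilibrium dialysis across a semipermeable membrane, 100% mouse plasma against pH 7.4 buffer, 5 μM compound at 0.5% final DMSO, 37 °C. Both sides sampled after equilibration. Duplicate incubations, reported as averages.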

Data set [11] has as its system U3013MG. In words: Antitumor activity against GFP-labeled human U3013MG cells orthotopically xenografted in 2 days post fertilized zebra fish embryo assessed as reduction in tumor cells at 30 uM measured 6 days post transplantation by fluorescence assay. Format: functional, cell-based. In a few lines:
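U3013 cells labeled with Cell Tracker Green; about 3000 cells injected into the brain ventricle of 2 dpf Mitfa-morpholino larvae. Three embryos per well in 200 μL egg water holding compound or 0.1% DMSO, renewed every 6 h. Imaged 6 days post-transplantation; tumor burden from GFP fluorescence intensity and counts of larvae with grafted cells.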
On the technique in general: In xenograft studies the graft and the host belong to different species.

Data set [12] can be described thus: Toxicity in 2 days post fertilized zebra fish embryo assessed as effect on larval development up to 50 uM. Conditions: zebrafish, 48 h. On the set-up: species or system Danio rerio. In a few lines:
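Zebrafish embryos were exposed to rising concentrations up to 50 μM or to vehicle, and larval development was scored visually at 2 days post-fertilization.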

Data set [13] can be described thus: Toxicity in 2 days post fertilized zebra fish embryo orthotopically xenografted with GFP-labeled human U3013MG cells assessed as larval development defect at 30 uM. Further details: species or system Danio rerio. Conditions: zebrafish, 48 h.
Data set [14] is described as follows: Ratio of drug level in NMRI mouse brain to plasma at 2 mg/kg, iv or 20 mg/kg, po administered as single dose through gavage measured up to 144 hrs post dose by UPLC-MS/MS analysis. In kind it is ADME, organism-based. Conditions: brain and plasma, read-out: BPR. In a few lines:
as §1

Data set [15] is described as follows: Systemic toxicity in NMRI mouse at 20 mg/kg, po administered as single dose through gavage up to 144 hrs. Format: organism-based. Conditions: in vivo.
Data set [16] in a line: CNS toxicity in NMRI mouse at 20 mg/kg, po administered as single dose through gavage up to 144 hrs. Format: organism-based. The conditions noted are these: in vivo.
Data set [17] in a line: AUClast in NMRI mouse plasma at 2 mg/kg, iv administered as single dose measured up to 144 hrs post dose by UPLC-MS/MS analysis. Format: ADME, organism-based. On the set-up: time < 144 hr, dose 2 mg/kg, route intravenous. In a few lines: as §1
A short description of data set [18]: Toxicity in NMRI mouse assessed as drug tolerance at 20 mg/kg, po administered as single dose through gavage up to 144 hrs. Format: organism-based. The conditions noted are these: in vivo.
Data set [19] in a line: Tlast in NMRI mouse plasma at 2 mg/kg, iv administered as single dose by UPLC-MS/MS analysis. In kind it is ADME, organism-based. The conditions noted are these: in vivo. In a few lines: as §1
For data set [20], the system named is U3013MG. Description: Cytotoxicity against patient-derived U3013MG cells assessed as induction of catastrophic vacuolization at 5 uM after 4 to 8 hrs by light microscopy. Format: functional, cell-based. Conditions: Homo sapiens. In a few lines:
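U3013 glioblastoma cells in 384-well plates were examined by light microscopy at 4 h intervals for large lucent intracellular vacuoles, with bright-field imaging at 37 °C, 5% CO2.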

The nature of data set [21]: Tlast in NMRI mouse plasma at 20 mg/kg, po administered as single dose through gavage by UPLC-MS/MS analysis. In kind it is ADME, organism-based. Conditions: in vivo. In a few lines: as §1
Data set [22] in a line: Half life in NMRI mouse plasma at 20 mg/kg, po administered as single dose through gavage by UPLC-MS/MS analysis. Format: ADME, organism-based. In a few lines: as §1
Data set [23] can be described thus: Cmax in NMRI mouse brain at 20 mg/kg, po administered as single dose through gavage measured after 144 hrs by UPLC-MS/MS analysis. On the set-up: dose 20 mg/kg, route oral. In kind it is ADME, organism-based. In a few lines: as §1
The nature of data set [24]: AUClast in NMRI mouse brain at 2 mg/kg, iv administered as single dose measured after 144 hrs by UPLC-MS/MS analysis. Format: ADME, organism-based. On the set-up: dose 2 mg/kg, time < 144 hr, route intravenous. In a few lines:
as §1

Data set [25] can be described thus: Cmax in NMRI mouse brain at 2 mg/kg, iv administered as single dose measured after 144 hrs by UPLC-MS/MS analysis. In kind it is ADME, organism-based. Further details: dose 2 mg/kg, route intravenous. In a few lines: as §1
Data set [26] in a line: Tlast in NMRI mouse brain at 20 mg/kg, po administered as single dose through gavage by UPLC-MS/MS analysis. In kind it is ADME, organism-based. Conditions: in vivo. In a few lines: as §1
Data set [27] can be described thus: Systemic toxicity in NMRI mouse at 2 mg/kg, iv administered as single dose up to 144 hrs. In kind it is organism-based. The conditions noted are these: in vivo.
Data set [28] in a line: Cytotoxicity against patient-derived U3013MG cells assessed as reduction in cell viability by Celltiter-Glo reagent based assay. Format: functional. Conditions: Homo sapiens.
A short description of data set [29]: Half life in NMRI mouse plasma at 2 mg/kg, iv administered as single dose by UPLC-MS/MS analysis. In kind it is ADME, organism-based. In a few lines: as §1

For `OC(c1cc(-c2ccncc2)nc2ccccc12)C1CCCCN1` (stereo not given), the IC50 in data set [1] is more than 50 µM.

In the case of `O[C@H](c1cc(-c2ccc(C(F)(F)F)nc2)nc2ccccc12)[C@@H]1CCCCN1` (relative stereo), in data set [1], the half-inhibitory concentration (IC50) turned out to be 38 µM.

Turning to `Cc1ccc(-c2cc([C@@H](O)[C@@H]3CCCCN3)c3ccccc3n2)cc1C#N` (relative stereo), in [1], the IC50 is 32.1 µM.

Regarding `O[C@H](c1cc(-c2ccc(C(F)(F)F)cc2)nc2ccccc12)[C@@H]1CCCCN1` (relative stereo), the IC50 in data set [1] amounted to 13.5 µM.

The molecule `O[C@H](c1cc(-c2ccc(Cl)cc2)nc2ccccc12)[C@@H]1CCCCN1` showed a bioavailability in [2] of 75.2%. In addition, the results for the half-life in data set [3], in data set [6] and in data set [22] were 3 days, 2.71 days and 3.38 days, respectively. Besides, the Activity result in data set [4], in [8], in data set [12], in data set [13], in data set [15] and in data set [16] was “Non-Toxic” in each case. Moreover, the Activity entry in [18] and in data set [27] was “Non-Toxic” each time. Moreover, the AUC(0-t) at 144 h in [5] stood at 400 µg·h/mL; in data set [9], 246 µg·h/mL; in [17], 62000 ng·h/mL; in data set [24], 53100 ng·h/mL. Further, the Tlast in [7], in [19], in data set [21] and in data set [26] was 144 h throughout. The same molecule registered a fraction unbound at 5 µM in data set [10] of 0.0137. In addition, the IC50 in [1] was 3.79 µM. Besides, the result in the data set with U3013MG [11] and with U3013MG [20] was Active. In addition, the Kp at 144 h in data set [14] is 2. Further, the Cmax amounted to 4840 ng/mL in data set [23] and 1970 ng/mL in [25].

As for `O[C@@H](c1cc(-c2ccc(Cl)cc2)nc2ccccc12)[C@@H]1CCCCN1` (single isomer, unassigned), in data set [1], the IC50 worked out at 9.91 µM. The outcome in the data set with U3013MG [20] was inactive.

Regarding `OC(c1cc(-c2ccc(Cl)cc2)nc2ccccc12)C1CCCCN1` (stereo not given), the IC50 in [28] is 3.14 µM.

With `O[C@@H](c1cc(-c2ccc(Cl)cc2)nc2ccccc12)[C@H]1CCCCN1`, in [2], the bioavailability stood at 89%. For the same molecule, the half-life was 2.79 days in [3], 4 days in data set [6], 2880 min in data set [29] and 2.88 days in data set [22]. Besides, the Activity result in [4], in [8], in data set [15], in [16], in data set [18] and in data set [27] was “Non-Toxic” each time. Moreover, the AUC(0-t) at 144 h in data set [5] was 157 µg·h/mL; in data set [9], 183 µg·h/mL; in [17] it was 14100 ng·h/mL; in data set [24] it was 12200 ng·h/mL. Further, the Tlast in [7], in [19], in [21] and in data set [26] was 144 h throughout. For the same molecule, in data set [10], the fraction unbound at 5 µM was determined as 0.0059. For the same molecule, in data set [1], the IC50 was 3.46 µM. Moreover, the figures for the maximum concentration (Cmax) in data set [23] and in data set [25] were 1490 ng/mL and 777 ng/mL, respectively.

For the molecule `OC(c1cc(-c2ccsc2)nc2ccccc12)C1CCCCN1` (stereo not given), the IC50 in data set [1] turned out to be 26.5 µM.

As for `Cc1ccc(-c2cc(C(O)C3CCCCN3)c3ccccc3n2)o1` (stereo not given), the IC50 in [1] was more than 50 µM.

In the case of `Cc1noc(C)c1-c1cc(C(O)C2CCCCN2)c2ccccc2n1` (stereo not given), the IC50 in data set [1] was more than 50 µM.

Take `OC(c1cc(-c2cncnc2)nc2ccccc12)C1CCCCN1` (stereo not given): the concentration for half-maximal inhibition (IC50) in [1] is more than 50 µM.

Consider `OC(c1cc(-c2ccc[nH]2)nc2ccccc12)C1CCCCN1` (stereo not given), for which the IC50 in data set [1] is more than 50 µM.

In the case of `CCCN(CCC)C(=O)c1ccc(-c2cc([C@@H](O)[C@@H]3CCCCN3)c3ccccc3n2)cc1` (relative stereo), in [1], the IC50 turned out to be 35.4 µM.

As to `O[C@H](c1cc(-c2ccc(Cl)cc2)nc2ccccc12)[C@H]1CCCCN1` (single isomer, unassigned), the IC50 in data set [1] amounted to 10.5 µM. The outcome in the data set on U3013MG [20] was inactive.

Broadly, the IC50 is the point on the concentration scale where inhibition reaches its midpoint. Broadly, the bioavailability is the share of a dose that reaches the circulation, judged against a reference dose that is usually intravenous. A high value points to much systemic uptake. The term half-life denotes the time needed for the level to fall by half in the phase considered. As a reminder, the AUC(0-t) is the area under the concentration-time curve up to a stated or last time point. Higher therefore signals more exposure. In general, fraction unbound refers to free concentration divided by total concentration. High values mean weak binding, low ones extensive binding. In general, Cmax refers to the peak of the concentration-time curve.
